Assay results reported in ChEMBL document CHEMBL1149837, “Isothiocyanate sesquiterpenes from a sponge of the genus axinyssa” (2008).
Activity calls are given as the source filed them. No cut-off for these calls is given here.

Legend:
A549 [1] = experiment: Cytotoxicity against human A549 cells at 10ug/ml by SRB assay; format: functional, cell-based
How it was run: (§1)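 SRB colorimetric assay of cell growth and viability, adapted from a published method, in human tumour lines MDA-MB-231 (breast adenocarcinoma), A-549 (lung adenocarcinoma) and HT-29 (colon adenocarcinoma). The highest concentration tested was 10 µg/mL. Read-outs were GI50 and TGI, both in µM.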

MDA-MB-231 [2] = experiment: Cytotoxicity against human MDA-MB-231 cells at 10ug/ml by SRB assay; format: functional, cell-based; how it was run: as §1
HT-29 [3] = experiment: Cytotoxicity against human HT29 cells at 10ug/ml by SRB assay; format: functional, cell-based; how it was run: as §1
A549 [4] = experiment: Cytotoxicity against human A549 cells by SRB assay; format: functional; how it was run: as §1
HT-29 [5] = experiment: Cytotoxicity against human HT29 cells by SRB assay; format: functional; how it was run: as §1
MDA-MB-231 [6] = experiment: Cytotoxicity against human MDA-MB-231 cells by SRB assay; format: functional; how it was run: as §1

## CC(C)[C@@H]1CC[C@](C)(N=C=S)[C@]2(O)CC[C@@](C)(O)C=C12
A549 [1]
  Activity: inactive
MDA-MB-231 [2]
  Activity: inactive
HT-29 [3]
  Activity: inactive

## CC(C)[C@@]1(OO)CC[C@](C)(N=C=S)[C@@H]2CC[C@@](C)(O)C=C21
A549 [1]
  Activity: inactive
MDA-MB-231 [2]
  Activity: inactive
HT-29 [3]
  Activity: inactive

## CC(C)[C@@H]1CC[C@](C)(N=C=S)[C@@H]2CC[C@@](C)(O)C=C12 [AXINISOTHIOCYANATE J]
A549 [4]
  GI50: 11.8 µM
  TGI: 19 µM
HT-29 [5]
  GI50: 11.8 µM
  TGI: 14 µM
MDA-MB-231 [6]
  GI50: 10.4 µM
  TGI: 14.3 µM

## CC1=C[C@@H]2[C@@H](C(C)C)CC[C@@](C)(N=C=S)[C@@H]2CC1=O [AXINISOTHIOCYANATE L]
A549 [4]
  GI50: 31.4 µM
HT-29 [5]
  GI50: 31.4 µM
